# In ChEMBL document CHEMBL1933057, “Pyrrole alkanoic acid derivatives as nuisance inhibitors of microsomal prostaglandin E2 synthase-1” (Eur J Med Chem, 2012):
# The source made the active and inactive calls. The rule behind the calls is not given here.
# What was measured:
# [1] = molecular target: T1, Prostaglandin E synthase (Homo sapiens) (UniProt O14684); assay: Inhibition of mPGES-1 in human A549 cell microsomes assessed as conversion of PGH2 into PGE2 at 3.3 uM at 0 degC after 5 mins by HPLC-UV analysis; conditions: Microsome
# T1 sequence (whole entry): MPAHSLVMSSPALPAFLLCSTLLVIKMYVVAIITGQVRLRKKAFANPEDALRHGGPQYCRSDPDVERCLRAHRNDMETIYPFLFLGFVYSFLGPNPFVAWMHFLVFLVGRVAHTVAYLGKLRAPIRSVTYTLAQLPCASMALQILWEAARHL
# Procedure, shortened: (§1)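 Enzyme source was microsomes from A549 cells. Compound was incubated with PGH2 substrate for 5 min at 0 °C. PGE2 formation was monitored by online solid phase extraction HPLC with UV detection. Values are means of at least two independent determinations.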
# [2] = molecular target: T1, Prostaglandin E synthase (Homo sapiens); assay: Inhibition of human recombinant mPGES-1 in assessed as conversion of PGH2 into PGE2 at 1 uM at 20 degC after 5 mins by HPLC-UV analysis
# Procedure, shortened: (§2)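 Commercial microsomal human recombinant mPGES-1, diluted about 1:200 in phosphate buffer (50 mM sodium phosphate, 100 mM NaCl, 20% glycerol, pH 7.2). Compound in DMSO added to Tris buffer (50 mM, pH 7.2) with freshly dissolved 2.5 mM reduced glutathione, 5 min, then enzyme, 5 min preincubation at room temperature. PGH2 started reaction, 5 min at room temperature. PGE2 measured by online SPE-HPLC-UV at 195 nm. Reference incubations without enzyme gave non-enzymatic PGE2.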
# [3] = molecular target: T1, Prostaglandin E synthase (Homo sapiens); assay: Inhibition of human recombinant mPGES-1 in assessed as conversion of PGH2 into PGE2 at 10 uM at 20 degC after 5 mins by HPLC-UV analysis in presence of 0.1% Triton X-100
# Procedure, shortened: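 Human recombinant mPGES-1 microsomes in Tris buffer (50 mM, pH 7.2) containing 2.5 mM glutathione, with 0.1% Triton X-100 added. Compound in DMSO, 5 min preincubation with enzyme at room temperature, then PGH2 substrate, 5 min reaction at 20 °C. PGE2 formed was quantified by online solid phase extraction HPLC with UV detection.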
# Prostaglandin E synthase [4] = molecular target: T2, Prostaglandin E synthase (Homo sapiens, UniProt O14684); assay: Inhibition of human recombinant mPGES-1 in assessed as conversion of PGH2 into PGE2 at 20 degC after 5 mins by HPLC-UV analysis
# T2 sequence (O14684 whole entry): T1 sequence (whole entry)
# Procedure, shortened: as §2, with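 “temperature.” for “temperature. PGE2 measured by online SPE-HPLC-UV at 195 nm. Reference incubations without enzyme gave non-enzymatic PGE2.”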
# Prostaglandin E synthase [5] = molecular target: T2, Prostaglandin E synthase; assay: Inhibition of mPGES-1
# Procedure, shortened: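 PGH2 was the substrate, and reactions ran for 5 min. One version used microsomes from A549 cells at 0 °C. The other used commercial microsomes containing human recombinant mPGES-1, at 20 °C or room temperature, in 50 mM Tris pH 7.2 with 2.5 mM GSH. PGE2 formed was measured by online solid-phase extraction HPLC with UV detection.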
# Prostaglandin E synthase [6] = molecular target: T2, Prostaglandin E synthase; assay: Inhibition of mPGES-1 in human A549 cell microsomes assessed as conversion of PGH2 into PGE2 at 0 degC after 5 mins by HPLC-UV analysis; design: species or system Microsome; procedure, shortened: as §1
Structure (SMILES),inhibition [1],inhibition [2],also measured
Cc1c(C(=O)c2ccccc2)c(C)n(C)c1CCC(=O)O,inactive,inactive,–
CCCCCCCCCCCC(=O)c1cc(CCC(=O)O)n(C)c1,–,inactive,–
Cc1c(C(=O)c2ccc3ccccc3c2)c(C)n(C)c1CCC(=O)O,inactive,inactive,–
CCCCCCCCCCCCc1c(C)c(C(=O)O)n(C)c1C,–,37%,–
Cc1c(C(=O)CCc2ccccc2)c(C)n(C)c1CCC(=O)O,inactive,inactive,–
CCCCCCCCCCCC(=O)c1c(C)c(CCC(=O)O)n(Cc2ccc(Cl)cc2)c1C,–,78%,–
CCCCCCCC(=O)c1c(C)c(CCC(=O)O)n(C)c1C,55%,inactive,–
CCCCCCCCCCCCCC(=O)c1c(C)c(CCC(=O)O)n(C)c1C,63%,91%,–
CCCCCCCCCCCC(=O)c1c(C)c(C(=O)O)n(Cc2ccccc2)c1C,–,65%,–
CCCCCCCCCCCC(=O)c1c(C)c(CC(=O)O)n(C)c1C,–,22%,–
CCCCCCCCCCCC(=O)c1c(C)c(C(=O)O)n(-c2ccccc2)c1C,–,99%,–
CCCCCCCCCC(=O)c1c(C)c(CCC(=O)O)n(C)c1C,62%,inactive,–
CCCCCCCCCCCC(=O)c1c(C)c(CC(=O)O)n(Cc2ccccc2)c1C,–,35%,–
CCCCCCC(=O)c1c(C)c(CCC(=O)O)n(C)c1C,inactive,inactive,–
CCCCCCCCCCCC(=O)c1c(-c2ccccc2)c(CCC(=O)O)n(Cc2ccccc2)c1C,–,64%,–
CCCCCCCCCCCC(=O)c1c(C)c(C(=O)O)n(C)c1C,–,59%,–
CCCCCCCCCCCC(=O)c1c(C)[nH]c(CCC(=O)O)c1C,–,38%,–

Structure (SMILES),inhibition [1],inhibition [2],also measured
CCCCCCCCCCCCCCCC(=O)c1c(C)c(CCC(=O)O)n(C)c1C,35%,97%,–
CCCCCCCCCCCC(=O)c1c(C)c(CCC(N)=O)n(C)c1C,–,39%,–
CCCCCCCCCCCC(=O)c1c(C)c(CCC(=O)NS(C)(=O)=O)n(C)c1C,–,52%,inhibition [3]: inactive; IC50 (Prostaglandin E synthase [4]): 600 nM
CC(C)c1ccc2c(c1)c(SC(C)(C)C)c(CC(C)(C)C(=O)O)n2Cc1ccc(Cl)cc1,–,–,inhibition [3]: 75%
CCCCCCCCCCCC(=O)c1c(C)c(CCC(=O)O)n(Cc2ccc(O)cc2)c1C,–,53%,–
CS(=O)(=O)Nc1ccc([N+](=O)[O-])cc1OC1CCCCC1 [NS-398],–,–,IC50 (Prostaglandin E synthase [5]): 10000 nM
CCCCCCCCCCCC(=O)c1c(C)c(CCC(=O)O)n(Cc2ccc(C(=O)O)cc2)c1C,–,27%,–
CCCCCCC(Sc1nc(Cl)cc(NCc2ccc(-c3ccccc3)cc2)n1)C(=O)O (stereo not drawn),–,–,inhibition [3]: inactive
CCCCCCCOc1cccc(C(=O)c2c(C)c(CCC(=O)O)n(C)c2C)c1,67%,inactive,–
CCCCCCCCCCCC(=O)c1c(C)c(CCC(=O)O)n(Cc2ccccc2)c1C,–,62%,–
Cc1c(C(=O)c2cccc3ccccc23)c(C)n(C)c1CCC(=O)O,inactive,inactive,–
CCCCCCCCCCCC(=O)c1c(C)c(CCCC(=O)O)n(C)c1C,–,70%,–
Cc1c(C(=O)c2ccc(-c3ccccc3)cc2)c(C)n(C)c1CCC(=O)O,inactive,inactive,–
CCCCCCCCCCCC(=O)c1cc(CC(=O)O)n(C)c1,–,inactive,–
CCCCCCCCCCCC(=O)c1c(C)c(CCC(=O)NN)n(C)c1C,–,35%,–
CCCCCCCCCCCC(=O)c1c(C)c(CC(=O)O)n(-c2ccccc2)c1C,–,23%,–

# Now from value to molecule, other results behind:
inhibition [1],inhibition [2],Structure (SMILES),also measured
–,90%,CCCCCCCCCCCC(=O)c1c(-c2ccccc2)c(CCC(=O)O)n(C)c1C,inhibition [3]: inactive; IC50 (Prostaglandin E synthase [4]): 140 nM
–,77%,CCCCCCCCCCCC(=O)c1c(C)c(CCC(=O)NS(=O)(=O)c2ccccc2)n(C)c1C,–
–,28%,CCCCCCCCCCCC(=O)c1c(C)c(CCC(=O)O)n(Cc2ccc(C(N)=O)cc2)c1C,–
inactive,97%,CCCCCCCCCCCCCCCCCC(=O)c1c(C)c(CCC(=O)O)n(C)c1C,–
23%,inactive,CCCCCCCCOc1ccccc1C(=O)c1c(C)c(CCC(=O)O)n(C)c1C,–
74%,54%,CCCCCCCCCCCC(=O)c1c(C)c(CCC(=O)O)n(C)c1C,inhibition [3]: inactive; IC50 (Prostaglandin E synthase [4]): 670 nM; IC50 (Prostaglandin E synthase [5]): 800 nM; IC50 (Prostaglandin E synthase [6]): 800 nM
–,52%,CCCCCCCCCCCC(=O)c1c(C)c(CCC(=O)O)n(Cc2ccc(C)cc2)c1C,–
–,65%,CCCCCCCCCCCC(=O)c1c(C)c(CCC(=O)O)n(-c2ccccc2)c1C,–
–,17%,CCCCCCCCCCCC(=O)c1c(C)[nH]c(CC(=O)O)c1C,–
–,72%,CCCCCCCCCCCC(=O)c1c(C)c(CCC(=O)O)n(Cc2ccc(OC)cc2)c1C,–
–,22%,CCCCCCCCCCCC(=O)c1c(C)c(CCC#N)n(C)c1C,–
–,62%,CCCCCCCCCCCC(=O)c1c(C)[nH]c(C(=O)O)c1C,–
64%,32%,CCCCCCOc1ccc(C(=O)c2c(C)c(CCC(=O)O)n(C)c2C)cc1,–
–,inactive,Cc1c(C(=O)Cc2ccc(-c3ccccc3)cc2)c(C)n(C)c1CCC(=O)O,–
inactive,inactive,CCCC(=O)c1c(C)c(CCC(=O)O)n(C)c1C,–
–,inactive,CCCCCCCCCCCC(=O)c1cc(C(=O)O)n(C)c1,–
